ChEMBL document CHEMBL4513216, “Probing the Open Global Health Chemical Diversity Library for Multistage-Active Starting Points for Next-Generation Antimalarials” (ACS Infect Dis, 2020)

Assay: Toxicity liver stage against HepG2, at 10uM
Format: cell-based
Design: test concentration 10 uM, cell line HepG2-A16-CD81EGFP
Settings: human, HepG2-A16-CD81EGFP cells; read-out: INHIBITION
Procedure, shortened: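 Uninfected HepG2-A16-CD81EGFP cells, 3 × 10^3 per well, 1536-well, plated on prespotted compound at 10 μM final, parasite-free screening media added to match infected plates; puromycin 10 μM positive, DMSO 0.5% negative; run in parallel with 48 h PbLuc assay at 37 °C, 5% CO2; viability by CellTiter-Glo luminescence, normalized to controls.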

Structure (SMILES)	cytotoxicity at 10 µM [%]
O=C1CCCc2cc(-c3csc(CCN4CCOC4=O)n3)ccc2N1	0.196
Cc1ccc(C(CC(=O)O)NC(=O)CCc2cccs2)cc1 (centres undefined)	-4.32
COCC(=O)Nc1ccc(-c2noc([C@@H]3CCCN3CC(C)C)n2)cn1	5.82
COCCCNC(=O)Nc1ncc(-c2cccc(OC)c2)n1CCOC	18.6
O=C(NCc1ccccc1)NCC1CCN(Cc2ccsc2)CC1	-14.1
CCc1ccc(S(=O)(=O)NCCOc2ccc3nnc(C)n3n2)s1	-6.98
CCc1ccc(C(=O)N2CCCC3(CCCC(=O)N3C)C2)cc1 (centres undefined)	-5.72
O=C(c1cc(-n2cnnn2)ccc1Cl)N1CCOCC1	6.22
COCCCNC(=O)c1c(-n2cnnn2)sc2c1CCC2	11.4
OCCNc1nc(NCc2cccnc2)nc2nccnc12	-3.55
COc1ccc(-c2ccnc3nc(N4CCCCC4)[nH]c(=O)c23)cc1	5.31
CCN(CC)CCNC(=O)c1cc(OC)c2ccoc2c1	-0.971
Cc1cc(C(=O)Nc2cnn(CC(F)(F)F)c2)nc(N2CCOCC2)n1	-2.02
NC(=O)C1(CCCc2ccccn2)CCCN(CCO)C1 (centres undefined)	3.38
CC(=O)NCC(=O)N1C[C@@H]2CC[C@H](Oc3ccccc3Cl)[C@@H]2C1	9.16
O=C(Cc1ccsc1)N1CCC(O)(CN2CCc3ccccc3C2)C1 (centres undefined)	-7.27
CC(=O)N1C[C@@H](c2ccsc2)[C@@H]2CN(CC3CCCCC3)CC[C@@H]21	-7.99
Cc1ccc(C2CN(CCS(=O)(=O)C(C)C)CCO2)c(C)c1 (centres undefined)	8.25
c1cnc(N2CCC(OCC3CCCCO3)CC2)nc1 (centres undefined)	-11.4
NC(=O)N1CCCN(CCCSCc2ccccc2)CC1	-2.17
Cc1cnn(C2CCCN(C(=O)c3cc(-c4ccco4)[nH]n3)C2)c1 (centres undefined)	-9.48
CS(=O)(=O)c1ccc2c(c1)N(C(=O)Cc1cccc(F)c1)CCC2	14.9

Structure (SMILES)	cytotoxicity at 10 µM [%]
CNC(=O)CCS(=O)(=O)Cc1nnnn1-c1ccccc1	15.3
CCOc1c(F)cccc1C(=O)N(CC)C(C)c1ccncc1 (centres undefined)	11
O=C(Cn1cc(C2CC2)nn1)N(Cc1ccco1)Cc1cccs1	-13.3
O=C(c1ccc(CN2CCCCC2)cc1)N1CCCC1c1cccs1 (centres undefined)	-7.15
COc1ccc(CN(C(=O)CCC(C)C)c2cnn(C)c2)c(OC)c1	-1.35
Cc1cc(C)c(S(=O)(=O)Nc2c(C)noc2C)cc1C(=O)O	-8.18
CCCNC(=O)c1cc(Br)c2c(c1)OCCO2	9.65
CN(C)c1ncccc1CNC(=O)N(Cc1ccccc1F)C1CC1	2.6
CN(CCC(F)(F)F)C(=O)C1CSCN1C(=O)C(C)(C)C (centres undefined)	9.07
Cc1noc(C(C)C)c1C(=O)NS(=O)(=O)c1cccnc1	0.345
CC(C)CN1CCC(NC(=O)c2ccc(F)cc2F)CC1	-3.1
CN(C)CC1CN(c2ncnc3ccsc23)CCO1 (centres undefined)	12
O=C(NCc1ccc(Cl)cc1Cl)NCC1(O)CCSC1 (centres undefined)	-9.12
CCN(CC1CCOC1)C(=O)c1cc(OC)c2c(c1)OCCO2 (centres undefined)	-7.35
COc1cc(C(=O)N(C)Cc2cc(C(=O)O)c(C)o2)cc(OC)c1OC	-1.76
CCN(C(=O)NCc1cccnc1N(C)C)C(C)c1cccnc1 (centres undefined)	-4.6
CS(=O)(=O)CCN(CCc1cccc(F)c1)C1CC1	11.4
Cc1csc(NC(=O)C2CCN(Cc3cccc4c3OCCO4)CC2)n1	-17.9
O=S(=O)(NCCSc1nncn1C1CC1)c1ccccc1	-14.1
CCS(=O)(=O)NC(CCSC)C(=O)Nc1ccc(C)cc1C (centres undefined)	-8.9
CN(Cc1cccc(F)c1)C(=O)CS(=O)(=O)Cc1c(Cl)cccc1Cl	-2.81
CN1CCN(C(=O)CCc2cccnc2)c2ccc(F)cc21	-2.23

Structure (SMILES)	cytotoxicity at 10 µM [%]
COCCC1(CNC(=O)NC2CCCN(C)C2)CC1 (centres undefined)	-0.926
O=C(O)CC(NC(=O)c1cc(Br)c[nH]1)c1ccccc1 (centres undefined)	1.22
N#Cc1cccc(CS(=O)(=O)NCC(O)Cc2ccccc2)c1 (centres undefined)	2.99
CCOC(CC)C(=O)NCc1ccnc(Oc2ccc(F)cc2)c1 (centres undefined)	-1.43
Cc1noc(C)c1C(=O)N1CC[C@H]2C[C@@H](c3ccncn3)O[C@@H]2C1	-2.16
CC(C)[C@H]1COC(=O)N1Cc1nncn1C(C)C	-9.17
COc1ccccc1OC1(C(=O)O)CCN(c2ncccc2F)CC1	-12.9
Cc1ccc(C)c2c(O)cc(CNCC(=O)N3CCCC3)nc12	-12.4
COCC(NC1CSCCSC1)c1ccnn1C (centres undefined)	4.34
Nc1nc(NCCc2[nH]nc3c2CCCC3)cc(N2CCOCC2)n1	0.666
COc1ccc(OC)c(-c2nc(CN(C)Cc3noc(C)n3)c(C)o2)c1	-3.7
COC(=O)CNC(=O)N1CCC2(CC1)CC(c1ccccc1)CN(C)C2 (centres undefined)	0.761
CN(Cc1ccn[nH]1)C(=O)CCC(=O)NC1CCCC1	0.324
Cc1ccc(C(=O)N2CCC(C(F)(F)F)CC2)cc1N1CCNC1=O	2.01
COC(=O)[C@@H]1C[C@H](NC(=O)c2cc(=O)[nH]c3ccc(C)cc23)CN1C	6.46
CCN1CCC2(CCC1=O)CN(c1cnc3ccccc3n1)CCN2C (centres undefined)	1.79
Oc1cc(CCC2CCCCN2)cc(-c2cccnc2)c1 (centres undefined)	4.11
Cc1ccc2nc(C)c(C)c(C(=O)NCCCn3cnnc3)c2c1	-2.89
Cc1nc(-c2cc(F)c3c(c2)CC(CN)O3)c[nH]1 (centres undefined)	9.15
COc1cccc(CC2(C(=O)O)CCN(c3ccc(Cl)cn3)CC2)c1	-14
C=C(C)COc1ccccc1C(=O)NCCCc1nnn[nH]1	-1.82
Cc1nonc1CN(C)Cc1nc(-c2ccccc2Cl)oc1C	-3.04

Structure (SMILES)	cytotoxicity at 10 µM [%]
O=C1CCC2(CCN(Cc3ccc(F)cc3Cl)CC2)CN1CCO	5.29
Cc1nc2cc(C(=O)N3C[C@@H](C(=O)O)[C@H](c4ccncc4)C3)ccc2[nH]1	0.682
NC(=O)c1ccc(N2CCN(Cc3c(Cl)cncc3Cl)CC2)nc1	10.6
CCN1CC2(CCN(C(=O)C(C)Oc3ccc(F)cc3Cl)CC2)CC1=O (centres undefined)	-2.98
Cc1ccc(C2(O)CCN(C(=O)Cn3cc(C)c(=O)[nH]c3=O)CC2)nc1	-7.22
c1ccc(C(Cn2cccn2)Nc2cnccn2)cc1 (centres undefined)	2.99
CN(CC1Cc2ccccc2CN1C)c1nc(N)nc2c1CCNCC2 (centres undefined)	0.0642
CC(C)Cc1nc(CCn2ccc(=O)[nH]c2=O)n(-c2ccccn2)n1	-5.41
CCc1ccsc1C(=O)N1CCCN(Cc2nccn2CC)CC1	1.84
Cc1ccc(C(=O)Nc2cn[nH]c2)cc1	-8.83
Cc1cc(C)n(CC2CCCN2C(=O)CCc2nccs2)n1 (centres undefined)	-7.07
Cc1cnn(CC2CCCN2Cc2nc(N)c3ccccc3n2)c1 (centres undefined)	-29.5
CS(=O)(=O)c1ccc(OCCCN2CCc3cncnc3C2)cc1	-15.3
COc1ccc(C(O)CN2CC(n3nc(C)cc3C)C2)cc1 (centres undefined)	-15.3
c1cnnc(N2CCCC(NCc3ccncc3)C2)c1 (centres undefined)	-5.39
Cn1cnnc1C1CCCN(C(=O)c2ccc3c(c2)OCCO3)C1 (centres undefined)	-11
CCn1cc(CN2CCCN(C(=O)CCc3ccncc3)CC2)cn1	-11.1
Cc1ccsc1C(=O)NCCCn1nc2ccccn2c1=O	-1.1
c1ccc2oc(CCCN3CCCC3Cn3cncn3)nc2c1 (centres undefined)	-1.42
CC(C)n1ccnc1CN1CCCN(C(=O)c2nccnc2N)CC1	-7.26
CC(NC(=O)NCCCc1n[nH]c(N)c1C#N)c1ccccc1 (centres undefined)	-7.21
Cc1nn(C)cc1CCC(=O)N1CCCC(n2cncn2)C1 (centres undefined)	1.9

Structure (SMILES)	cytotoxicity at 10 µM [%]
CCN(CC)C(C(=O)NCc1ccc(N2CCCC2)nc1)C(C)C (centres undefined)	-8.08
O=C(CCN1CCCC1c1cccs1)N1CCc2sccc2C1 (centres undefined)	-0.636
Cc1nc(C)n(C2CCCN(C(=O)c3ccccc3C)C2)n1 (centres undefined)	1.59
CC(=O)Nc1nc(C(=O)Nc2ccc(F)cc2)cs1	6.47
O=C(CN(C1=NCCCC1)c1ccccc1)c1ccc(OC(F)F)cc1	2.88
CNC(=O)[C@@H]1CCO[C@@H]2CCN(Cc3ccsc3)C[C@H]21	-78.3
C[C@@H]1C(=O)NC[C@H]2CN(Cc3ccc4c(c3)OCO4)C[C@H]21	1.44
CN(C)CCn1c2c(ccc1=O)CC(NCc1cnn(C)c1)CC2 (centres undefined)	-105
Cc1cnc(N2CCc3cc(C(=O)O)c(N(C)C)nc3CC2)nc1	-104
Cc1ccc(C(=O)N2C[C@@H]3OCCN(C)[C@@H]3C2)cn1	-68.3
Cn1ccnc1CN1CCC(F)(F)C2(CCN(c3cccnc3)C2)C1 (centres undefined)	-98.8
CN(Cc1cccnc1)CC1CN(C(=O)C2CC2)Cc2nccn2C1 (centres undefined)	-79.8
O=C(Cc1cccs1)N1CC[C@H]2[C@@H]1CCC(=O)N2c1cccnc1	3.94
Cc1ccc(N2CC[C@@H]3[C@@H]2CCN3C(=O)Cc2cccs2)nn1	-99.8
Cc1ccc(N2CC[C@H]3O[C@H](C(=O)NCc4ccco4)CC[C@H]32)nn1	-71.9
c1ccc(CN2CCC3(CC2)CC(Oc2cccnc2)C3)nc1	-111
COc1ccc(CN2CCC3(CC2)NC(=O)CC3c2ccncc2)cc1 (centres undefined)	5.97
Cc1cccc(CN2C(=O)CC[C@@H]3[C@H]2CCN3Cc2cccnc2)n1	-74.6
Cc1cccc(C(=O)N2C[C@@H]3C(CC(=O)Nc4cccnc4)[C@@H]3C2)n1 (some centres undefined)	-0.39
O=C(CCc1n[nH]c2c1CCCC2)N1C[C@H]2CC[C@@H](C1)N(CC1CC1)C2	-3.73
COc1ccnc(N2C[C@H]3CC[C@@H](C2)N(CC2CC2)C3)n1	-0.65
